Only some compounds are listed: those with a hit (about 1.2% of all), similar ones and a draw of the others.
TRPML3 ag: human TRPML3 channel agonists, primary screen, cell-based, HEK293 TRPML3-YFP, Fluo-8 calcium fluorescence, 3 µM; Mucolipin-3 (Homo sapiens), Q8TDD5; 100% = the carbachol control signal; activation, % at 3 µM; actives 0.29% (n = 220,000); AID 1448, 2008;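 active = activation above its plate's cutoff, the mean activation of the plate's test wells plus 3 SD, cut at about 12% in these data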;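 note: 0% = DMSO only wells and 100% = carbachol wells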
Target sequence (Q8TDD5 whole entry, looked up): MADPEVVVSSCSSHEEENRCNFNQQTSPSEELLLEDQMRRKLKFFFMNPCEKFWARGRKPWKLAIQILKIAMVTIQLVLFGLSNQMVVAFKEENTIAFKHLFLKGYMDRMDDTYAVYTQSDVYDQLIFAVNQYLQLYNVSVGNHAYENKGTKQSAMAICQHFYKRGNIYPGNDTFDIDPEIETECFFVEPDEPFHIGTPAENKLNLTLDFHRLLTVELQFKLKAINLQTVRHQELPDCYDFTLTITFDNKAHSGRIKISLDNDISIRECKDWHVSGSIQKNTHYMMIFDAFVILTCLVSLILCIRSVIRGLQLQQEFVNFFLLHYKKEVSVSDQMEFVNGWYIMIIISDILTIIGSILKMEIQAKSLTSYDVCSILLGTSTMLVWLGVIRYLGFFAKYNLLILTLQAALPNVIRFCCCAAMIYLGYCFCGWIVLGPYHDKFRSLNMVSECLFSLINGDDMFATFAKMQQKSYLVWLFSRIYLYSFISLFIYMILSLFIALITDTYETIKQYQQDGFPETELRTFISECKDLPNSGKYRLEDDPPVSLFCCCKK
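Material: TRPML3-YFP stable HEK293 cells | Dosing: One concentration, 3 µM nominal, 0.3% DMSO | Timing: 125 s total fluorescence read per well | Technique: Fluo-8 calcium dye fluorescence, ex 470-495, em 515-575 nm | Measure: Percent activation from peak-to-basal fluorescence ratio, scaled between DMSO and carbachol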
TRPN1 ag: zebrafish TRPN1 channel agonists, primary screen, cell-based, HEK293, calcium fluorescence. transient receptor potential cation channel N1 (TRPN1/NompC), Danio rerio. activation, % at 3 µM. actives 0.18% (n = 220,000). HEK293 zebrafish TRPN1-YFP, Fluo-8 calcium fluorescence; 100% = response to 87 µM carbachol. AID 1424, 2008;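 active = activation above its plate's cutoff, the mean activation of test wells on that plate plus 3 SD, cut at about 19% in these data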;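 note: 0% = DMSO alone and 100% = 87 µM carbachol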
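Material – zebrafish TRPN1-YFP in HEK293 cells · Doses – 3 µM single point · Schedule – dye 1 h 37 °C plus 30 min RT · Signal – Fluo-8 calcium fluorescence, excitation 470-495 nm, emission 515-575 nm · Read-out – % activation versus carbachol response · Control set – carbachol high, DMSO low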
CRFBP-R2 block: antagonists of CRF-BP/CRF-R2 complex, primary screen, cell-based, HEK293, calcium dye fluorescence, uHTS. CRF-induced calcium fluorescence. inhibition, % at 11.8 µM. actives 0.59% (n = 350,000);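 active = inhibition of the ligand-induced calcium signal above about 50% at the single tested concentration, limit read from the data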
CRFR2-BP ag: agonists of CRF-BP/CRF-R2 complex, primary screen, cell-based, HEK293, calcium dye fluorescence, uHTS | CRF-binding protein / CRF receptor 2 complex (human) | calcium dye fluorescence (FLIPR); percent of saturating CRF peptide response | activation, % at 13.2 µM | actives 0.46% (n = 350,000) | AID 588473, 2011;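 active = activation of at least 50%, plus an integration ratio under a set limit after plate pattern correction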;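 note: plate controls were neutral control wells without compound for no effect and CRF at EC100 for full effect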
* = called active by the depositor; i = inactive; / = no result shown.

SMILES	TRPML3 ag	TRPN1 ag	CRFBP-R2 block	CRFR2-BP ag
CC(C)(C)c1ccc(NC(=O)Nc2ccc(F)cc2)cc1	9	18	-11	19
CCOC(=O)c1ccc(NC(=S)NCCc2ccccc2F)cc1	4	7	-9	7
O=C(O)c1ccc(Cn2cc(C(F)(F)F)ccc2=O)cc1	1	1	11	0
CN(CC(=O)Nc1ccc2c(c1)OCCO2)CC(=O)Nc1ccc(F)c(F)c1F	/	/	68*	6
COC(=O)C1=C(C)N(Cc2ccccc2)C(=O)N[C@H]1CCc1ccccc1	/	/	82*	0
N#Cc1c(N)n(-c2cccc(C(=O)O)c2)c2nc3ccccc3nc12	1	-2	57*	1
Cc1ccc(S(=O)(=O)NC(C(=O)O)c2ccccc2)cc1 (stereo not given)	0	1	-176	133*
O=C(O)C1OC1(c1ccccc1Cl)c1ccccc1Cl (stereo not given)	/	/	69*	-2
CCOC(=O)c1sc(-c2ccc(F)cc2)cc1NC(=O)Nc1ccccc1OC	1	1	-93	89*
CC(C)(C)c1ccc(C(=O)NC(=S)NNC(=O)COc2ccccc2)cc1	/	/	-64	96*
O=C(NC(=O)c1ccccc1Cl)C(=O)Nc1ccc(Cl)cc1	/	/	-33	7
Cc1cc(N2CCCC2)c(F)cc1/C=C\[N+](=O)[O-]	9	15	-74	120*
O=C(CCOc1ccccc1)Nc1ccccc1	0	0	25	-1
O=c1cc2oc3cc(O)c(O)cc3c(-c3ccccc3O)c-2cc1O	12*	18	-47	44
COc1ccc(-n2c(CNC(=O)COc3ccccc3)n[nH]c2=S)cc1	0	-1	-22	0
NNc1nc(C(F)(F)F)nc2ccccc12	1	3	-12	0
COCCN1Cc2cccc(C(=O)Nc3cc(OC)ccc3OC)c2C1=O	0	0	-35	61*
O=c1[nH]n2c(=O)c3c([nH]c2c1N=Nc1cccc(Cl)c1)CCCC3	0	-1	67*	-1
Cc1ccc(/C=C2\SC(N3CCCC3)=NC2=O)cc1	-1	-1	/	/
C/C(=N\N=C1\NC(=O)C(CC(=O)O)S1)c1ccccn1 (stereo not given)	0	0	5	-1
COc1cc(C(=O)O)c2ccccc2n1	1	0	65*	-1
Cc1c(O)c2c3c(cccc3c1O)C(=O)N(c1ccccc1)C2=O	7	11	-151	168*
CCN(CC)c1ccc2cc(C(C)=O)c(=O)oc2c1	10	9	-169	361*
O=C(Nc1ccc(N2CCN(C(=O)c3cccs3)CC2)c(Cl)c1)c1cccnc1	2	7	-1	-3
CCOc1ccc2c(c1)/C(=C(\C(Cl)=C(Cl)Cl)[N+](=O)[O-])N2	1	0	2	1
SMILES	TRPML3 ag	TRPN1 ag	CRFBP-R2 block	CRFR2-BP ag
CC(NC(=O)COC(=O)C12CC3CC(CC(Br)(C3)C1)C2)c1ccccc1 (stereo not given)	/	/	62*	6
COc1ccc(/C=C/c2c(-c3ccc(OC)cc3)oc3ccccc23)cc1	/	/	1	0
Cc1ccc2c(c1)COc1c3ccc(C(=O)N[C@@H](C)CO)cc3nn1-2	/	/	-2	0
COc1ccc(N2CCN(C(c3nnnn3C3CCCC3)C(C)C)CC2)cc1 (stereo not given)	2	3	-20	0
CC(C)Cn1cc(C(=O)N2CCOCC2)c2c3ccccc3n(C)c2c1=O	0	0	-2	2
COc1ccc(S(=O)(=O)CCc2nnc(NC(=O)c3ccc(F)cc3)s2)cc1	/	/	-7	-1
CCOC(=O)N1CCN(CC(=O)c2c[nH]c3ccc(F)cc23)CC1	0	1	/	/
O=C(c1ccco1)N1CCN=C1SCc1ccccc1Cl	0	0	101*	-1
COc1ccc(N2CCN(C(=O)CNC(=O)Cn3cnc4sc(C)c(C)c4c3=O)CC2)cc1	/	/	12	0
Clc1ccccc1NN(Cc1ccccn1)c1ccccc1Cl	/	/	34	1
O=C(Nc1ccc(Oc2ccccc2)cc1)C1CCCN(c2ncccn2)C1 (stereo not given)	1	1	-103	58*
CCN1/C(=C/C=C/c2oc3ccc4ccccc4c3[n+]2CC)Oc2ccc3ccccc3c21	31*	73*	-219	153*
O=C1NCCCCC1NS(=O)(=O)c1ccccc1 (stereo not given)	/	/	-2	1
O=C(Nc1ccccc1)c1ccc(NCC2CCCO2)c([N+](=O)[O-])c1 (stereo not given)	0	6	14	-1
Cc1cc(-c2c(C)[nH]n(-c3ccc(Cl)cc3)c2=O)n(-c2ccc(Cl)cc2)n1	0	1	22	0
CN(C)CCNc1ccc2nnn3c4ccc(O)cc4c(=O)c1c23	/	/	11	2
CC(C)(C)C(=O)NC(=S)NNC(=O)c1ccc(-c2ccccc2)cc1	117*	197*	-107	163*
CCOC(=O)c1ccc(N=Cc2nc(-c3ccccc3)oc2OC(C)=O)cc1	3	1	-16	1
C=Cn1cc[n+](CC(=O)c2ccc(Cl)cc2)c1	/	/	117*	4
O=c1/c(=C\c2cc([N+](=O)[O-])cc([N+](=O)[O-])c2O)sc2nc3ccccc3n12	0	0	60*	6
COc1ccccc1N1CCN(C(=O)c2cc(=O)c3c(C)cc(C)cc3o2)CC1	/	/	2	-2
Cc1ccc(-c2ccc(SCC(=O)NCC3CCCO3)nn2)cc1 (stereo not given)	1	-1	83*	0
CCN(CC)C1=CC2=CC(=C(C#N)C#N)CCC2CC1 (stereo not given)	298*	332*	i	533
CC(C)C1Nc2c(O)cc(Cl)c([N+](=O)[O-])c2C2C=CCC21 (stereo not given)	7	14	59*	33
Cc1ccc(C)c(C(C)NC(=O)c2ccccc2Br)c1 (stereo not given)	0	-2	64*	-1
SMILES	TRPML3 ag	TRPN1 ag	CRFBP-R2 block	CRFR2-BP ag
Cn1c(=O)cc(OCC(=O)NCCCN2CCN(c3ccccc3F)CC2)c2ccccc21	0	1	-32	7
CCOC(=O)N1CCN(C(=O)CSc2nnc(-c3ccc(C)c(C)c3)o2)CC1	0	0	-1	-2
Cc1ccc(NC(=O)COC(=O)CCC(=O)c2cccs2)c(Br)c1	/	/	59*	-1
COc1ccc(Cl)cc1NC(=O)C(C)NC(c1ccccc1)c1ccccc1 (stereo not given)	0	0	53*	-1
O=C(O)c1ccccc1NS(=O)(=O)c1ccc2c(c1)OCCO2	0	0	57*	-1
CCc1cc2cc(C)cc(C)c2nc1SCC(=O)N1CCN(C(=O)c2ccco2)CC1	0	1	52*	5

Assay outcomes from PubChem BioAssay.
